Active and inactive are the calls of the source. The calls are words filed in the database; no cut-off is given here.
How the values were obtained:
Salmonella typhimurium [1] = test: Mutagenicity in Salmonella typhimurium by Ames II test in absence of liver S9 fraction; type: toxicity, organism-based; details: salmonella enterica subsp. enterica serovar typhimurium
Salmonella typhimurium [2] = test: Mutagenicity in Salmonella typhimurium by Ames II test in presence of liver S9 fraction; type: toxicity, organism-based; details: salmonella enterica subsp. enterica serovar typhimurium
[3] = (§1) Metabolic stability in rat liver microsomes assessed as compound metabolism after 20 mins incubation in presence of 1 mM NADPH; type: ADME; details: liver microsomes, read-out: Drug metabolism
Summary of the method: (§2)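 Hepatic microsomal fractions are incubated with compound for 20 min with 1 mM NADPH. Result is reported as % metabolized, i.e. 100 minus % unchanged compound.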

P2Y purinoceptor 12 = P2Y purinoceptor 12 (Homo sapiens, UniProt Q9H244); test: Displacement of [33P]2MeS-ADP from P2Y12 receptor (unknown origin) transfected in CHO cells after 30 mins by scintillation counting analysis; type: cell-based
Summary of the method: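 P2Y12-expressing CHO cells (35 × 10³/sample) in PBS with 1 mM EDTA and 0.2% BSA are exposed to compound for 30 min. [³³P]2-MeS-ADP (0.16 nM) is then added for 15 min at 20 °C, in triplicate. Filtration separates free from bound ligand, followed by scintillation counting. Nonspecific binding uses 1 mM unlabeled ADP. IC50 comes from a four-parameter logistic fit with asymptotes fixed at 0 and 100. n = 2.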

[4] = Metabolic stability in human liver microsomes assessed as compound metabolism after 20 mins incubation in presence of 1 mM NADPH; type: ADME; details: liver microsomes, read-out: Drug metabolism; summary of the method: as §2
Rattus norvegicus [5] = test: Ex vivo inhibition of platelet aggregation in Sprague-Dawley rat at 10 mg/kg, po after 2 hrs; type: functional; details: for inhibition in vivo at 10 mg/kg: Rattus norvegicus, Sprague-Dawley, po, 2 h
Summary of the method: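 Male Sprague−Dawley rats (250−300 g), 6 per batch, are dosed by stomach tube at 10 mL/kg of a 1 mg/mL solution in 5% glucose water containing 5% Cremophor and 3% glycofurol. At 2 h, aortic blood is drawn into 3.8% citrate (1:9) under pentobarbital. PRP is prepared at 300g for 5 min. ADP aggregation is read as the 6-min absorbance AUC and expressed as % inhibition.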

Hepatocyte [6] = test: Intrinsic metabolic clearance in human hepatocytes measured per 10^6 cells after 24 hrs; type: ADME, cell-based
Summary of the method: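 Human hepatocytes incubated with compound for 24 h to measure in vitro metabolism. Clearance reported in mL·h⁻¹·(10⁶ hepatocytes)⁻¹.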

Hepatocyte [7] = test: Intrinsic metabolic clearance in human hepatocytes measured assessed as CYP3A4 contribution per 10^6 cells after 24 hrs; type: ADME, cell-based
[8] = Permeability across human Caco2 cells; type: ADME, cell-based; details: Caco-2, read-out: permeability
Summary of the method: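 Permeation is measured across a Caco2 cell monolayer and reported in 10⁻⁷ cm·s⁻¹.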

[9] = Metabolic stability in mouse liver microsomes assessed as compound metabolism after 20 mins incubation in presence of 1 mM NADPH; type: ADME; details: read-out: Drug metabolism
Summary of the method: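 Compound incubated with mouse hepatic microsomal fractions for 20 min with 1 mM NADPH. Read-out is % metabolism, meaning 100 minus % unchanged compound.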

Rattus norvegicus [10] = test: Ex vivo inhibition of platelet aggregation in Sprague-Dawley rat at 10 mg/kg, po after 6 hrs; type: functional; details: for inhibition in vivo at 10 mg/kg: Rattus norvegicus, Sprague-Dawley, po, 6 h
Summary of the method: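 Time-course study in Sprague−Dawley rats after a 10 mg/kg oral dose in glucose/Cremophor/glycofurol vehicle. Aortic citrated blood is sampled at intervals over the hours after dosing. PRP is prepared at 300g for 5 min. ADP-induced aggregation is measured as the 6-min absorbance AUC and reported as % inhibition.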

Liver microsome = test: as §1; type: ADME; details: microsomes, 20 min; summary of the method: as §2

Chain of P2Y purinoceptor 12 (Q9H244 whole entry): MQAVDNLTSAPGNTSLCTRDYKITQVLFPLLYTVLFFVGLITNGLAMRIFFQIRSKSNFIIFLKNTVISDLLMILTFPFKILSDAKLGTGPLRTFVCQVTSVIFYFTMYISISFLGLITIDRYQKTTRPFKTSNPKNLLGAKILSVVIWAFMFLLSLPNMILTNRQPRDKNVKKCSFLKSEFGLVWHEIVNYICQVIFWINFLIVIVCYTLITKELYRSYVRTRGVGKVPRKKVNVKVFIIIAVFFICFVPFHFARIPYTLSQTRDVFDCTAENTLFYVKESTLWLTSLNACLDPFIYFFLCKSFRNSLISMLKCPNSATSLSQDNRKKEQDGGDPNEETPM

Compound	metabolised at 20 min [3]	IC50 (P2Y purinoceptor 12)	metabolised at 20 min [4]	Papp [8]	Activity (Salmonella typhimurium [1])	Activity (Salmonella typhimurium [2])	inhibition in vivo at 10 mg/kg (Rattus norvegicus [5])	other results
CCCC(=O)c1cnn(-c2ccc(N)cc2)c1C	–	–	–	–	Non-toxic	Toxic	–	–
CCCC(=O)c1cnn(-c2ccc(N)c(C(N)=O)c2)c1C	–	–	–	–	Non-toxic	Non-toxic	–	–
CCCC(=O)c1cnn(-c2cnc(N)s2)c1C	–	–	–	–	Non-toxic	Toxic	–	–
CCCC(=O)c1cnn(-c2ccc(N)c(C(=O)N(C)C)c2)c1C	–	–	–	–	Non-toxic	Toxic	–	–
CCCC(=O)c1cnn(-c2ccc(NC(=O)c3cn(CC(=O)N4CCN(CCOC)CC4)c4ccc(Cl)cc34)cc2)c1C	11%	15 nM	47%	4.3 ×10⁻⁶ cm/s	–	–	68%	inhibition in vivo at 10 mg/kg (Rattus norvegicus [10]): 65%
CCCC(=O)c1cnn(-c2ccc(N)nc2)c1C	–	–	–	–	Non-toxic	Non-toxic	–	–
CCCC(=O)c1cnn(-c2ccc(NC(=O)c3cn(CC(=O)N4CCN5CCN(C)C(=O)C5C4)c4ccc(Cl)cc34)cc2)c1C (racemic)	–	8 nM	50%	3.6 ×10⁻⁶ cm/s	–	–	–	Drug metabolism (Liver microsome): 40%; inhibition (INH) (Rattus norvegicus [10]; 10 mg/kg): 39%; inhibition (INH) (Rattus norvegicus [5]; 10 mg/kg): 80%
CCCC(=O)c1cnn(C2CCN(N)CC2)c1C	–	–	–	–	Non-toxic	Non-toxic	–	–
CCCC(=O)c1cnn(-c2ccc(NC(=O)c3cn(CC(=O)N4CCN(CCF)CC4)c4ccc(C)cc34)cc2)c1C	36%	19 nM	62%	8.2 ×10⁻⁶ cm/s	–	–	–	–
CCCC(=O)c1cnn(-c2ccc(NC(=O)c3cn(CC(=O)N4CCN(CC(=O)N(C)C)CC4)c4ccc(Cl)cc34)cc2)c1C	7%	11 nM	28%	–	–	–	–	inhibition (Rattus norvegicus [5]): inactive

The next lines start with results.

metabolised at 20 min [3]	IC50 (P2Y purinoceptor 12)	metabolised at 20 min [4]	Papp [8]	Compound	Activity (Salmonella typhimurium [1])	Activity (Salmonella typhimurium [2])	inhibition in vivo at 10 mg/kg (Rattus norvegicus [5])	other results
6%	11 nM	14%	–	CCCC(=O)c1cnn(-c2ccc(NC(=O)c3cn(CC(=O)N4CCN(CCO)CC4)c4ccc(Cl)cc34)cc2)c1C	–	–	22%	–
18%	48 nM	61%	3.3 ×10⁻⁶ cm/s	CCCC(=O)c1cnn(-c2ccc(NC(=O)c3cn(CC(=O)N4CCN(C)CC4)c4ccc(Cl)cc34)c(C#N)c2)c1C	–	–	–	CLH (Hepatocyte [6]): 0.143 mL/h; Activity (Hepatocyte [7]): 67%; metabolised at 20 min [9]: 8%
14%	50 nM	15%	0.9 ×10⁻⁶ cm/s	CCCC(=O)c1cnn(-c2ccc(NC(=O)c3cn(CC(=O)N4CCN(C)CC4)c4ccc(C(F)(F)F)cc34)cc2)c1C	–	–	26%	–
23%	34 nM	36%	3.6 ×10⁻⁶ cm/s	CCCC(=O)c1cnn(-c2ccc(NC(=O)c3cn(CC(=O)N4CCN(C)CC4)c4cc(C)c(Cl)cc34)cc2)c1C	–	–	31%	–
52%	39 nM	50%	5.9 ×10⁻⁶ cm/s	CCCC(=O)c1cnn(-c2ccc(NC(=O)c3cn(CC(=O)N4CCN(C)CC4)c4cc(C)c(C)cc34)cc2)c1C.Cl	–	–	37%	–
21%	48 nM	31%	1.1 ×10⁻⁶ cm/s	CCCC(=O)c1cnn(-c2ccc(NC(=O)c3cn(CC(=O)N4CCN(C)CC4)c4cc(F)c(Cl)cc34)cc2)c1C	–	–	–	inhibition (Rattus norvegicus [5]): inactive
20%	48 nM	34%	2.8 ×10⁻⁶ cm/s	CCCC(=O)c1cnn(-c2ccc(NC(=O)c3cn(CC(=O)N4CCN(C)CC4)c4cc(C)c(Br)cc34)cc2)c1C	–	–	21%	–
27%	12 nM	63%	1.7 ×10⁻⁶ cm/s	CCCC(=O)c1cnn(-c2ccc(NC(=O)c3cn(CC(=O)N4CCN(Cc5ccc(F)cc5)CC4)c4ccc(C)cc34)cc2)c1C	–	–	–	–
31%	11 nM	87%	0.6 ×10⁻⁶ cm/s	CCCC(=O)c1cnn(-c2ccc(NC(=O)c3cn(CC(=O)N4CCN(Cc5cc(C)on5)CC4)c4ccc(Cl)cc34)cc2)c1C	–	–	72%	inhibition in vivo at 10 mg/kg (Rattus norvegicus [10]): 60%

Source: ChEMBL document CHEMBL3352233, “N-[6-(4-butanoyl-5-methyl-1H-pyrazol-1-yl)pyridazin-3-yl]-5-chloro-1-[2-(4-methylpiperazin-1-yl)-2-oxoethyl]-1H-indole-3-carboxamide (SAR216471), a novel intravenous and oral, reversible, and directly acting P2Y12 antagonist” (J Med Chem, 2014)
